The source made the active and inactive calls.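 The calls were made as follows: active = inhibition at 30 µM, averaged over replicates, above 50% in every run; inconclusive = inhibition above 50% in some runs but not others; inactive = inhibition at most 50% in every run.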
System: human washed platelets, PMA-induced P-selectin, flow cytometry
Assay: inhibitors of PMA-stimulated platelet P-selectin exposure, confirmation, selectivity assay, cell-based, fluorescence, flow cytometry, platelets (AID 2529)
Conditions: at 30 µM, stronger effect = higher value
Outline: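 test system = platelets | timing = compound pre-treatment 20 min, PMA stimulation 15 min, antibody labeling 20 min | compound = 30 µM single dose | technique = flow cytometry, PE anti-P-selectin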

Row | SMILES | inhibition | inhibition (measured here: second run average inhibition) [%]
1 | CCCC(=O)Nc1cccc(NC(=O)c2ccccc2Br)c1 | 13% (inactive) | 
2 | O=C(Nc1cccc(NC(=O)c2ccccc2Cl)c1)c1ccco1 | 17% (inactive) | 8
